# B1: Beta-lactamase (Pseudomonas fluorescens), D2WFL1 (protein)
# chain: MARPSKLALSFSLLLPFLPFTSFAETWPQGDIARQKIVKLEKDFGGRIGVSAIDTGANRTFDFRADERFPLCSSFKGFLAGAVLSHSQQQEGLLEKRIDYKNRVMEPHSPISAQHSSTGMTVAQLAAAALQYSDNGATNLLLENVLGGPAGMTTFMRTLGDTTFRLDRWELELNSAIPGDDRDTSTPHAIARSLQKIALGEALQTAPRQQLVDWLIGNTTGGARIRAGVPVEWVVGDKTGTCGVYGTANDYAVIWPKTSAPIVLAIYTAKPNKEDKHSDAVIAEVTRAVLESFE
# Legend:
# Escherichia coli [1] = experiment: Antimicrobial activity against Escherichia coli DH10B harbouring recombinant plasmid pSau1 expressing beta-lactamase BIC-1 from Pseudomonas fluorescens PF-1 by Etest; assay type: functional
# Pseudomonas fluorescens [2] = experiment: Antimicrobial activity against Pseudomonas fluorescens isolate PF-1 expressing beta-lactamase BIC-1 by Etest; assay type: functional
# In short: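 MIC for isolate PF-1 by Etest, interpreted per CLSI recommendations. Cultures grown in Trypticase soy broth, 37°C, 18 h.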
# Pseudomonas fluorescens [3] = experiment: Activity at Pseudomonas fluorescens PF-1 beta-lactamase BIC-1 expressed in Escherichia coli DH10B carrying pSau1
# Escherichia coli [4] = experiment: Antimicrobial activity against Escherichia coli DH10B by Etest; assay type: functional
# In short: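 MIC by Etest, interpreted per CLSI recommendations. Reference strain E. coli DH10B without recombinant plasmid; cultures grown in Trypticase soy broth at 37°C for 18 h.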
# Escherichia coli [5] = experiment: Antimicrobial activity against Escherichia coli DH10B harbouring recombinant plasmid pSau1 expressing beta-lactamase BIC-1 from Pseudomonas fluorescens PF-1 by Etest in presence of 4 ug/ml of clavulanic acid; assay type: functional
# Pseudomonas fluorescens [6] = experiment: Antimicrobial activity against Pseudomonas fluorescens isolate PF-1 expressing beta-lactamase BIC-1 by Etest in presence of 4 ug/ml of clavulanic acid; assay type: functional
# In short: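 MIC for isolate PF-1 by Etest, with clavulanic acid held at a fixed 4 μg/ml and the β-lactam varied. Interpreted per CLSI recommendations.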
# Escherichia coli [7] = experiment: Antimicrobial activity against Escherichia coli DH10B by Etest in presence of 4 ug/ml of clavulanic acid; assay type: functional
# In short: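 Etest MIC with clavulanic acid held at a fixed 4 μg/ml alongside the β-lactam, read per CLSI recommendations. Strain E. coli DH10B; cultures grown in TS broth at 37°C for 18 h.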
# [8] = target: Carbapenem-hydrolyzing beta-lactamase KPC (Klebsiella pneumoniae, UniProt Q9F663); experiment: Inhibition of carbapenem-resistant Klebsiella pneumoniae carbepenem-hydrolyzing beta-lactamase KPC-1
# [9] = Inhibition of Pseudomonas fluorescens PF-1 beta-lactamase BIC-1 expressed in Escherichia coli DH10B carrying pSau1
# In short: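 BIC-1 purified from E. coli DH10B(pSau1) lysate by S-Sepharose flowthrough, then Q-Sepharose with a 0–500 mM NaCl gradient. Enzyme preincubated with varied inhibitor (clavulanate, tazobactam or sulbactam) for 3 min at 30°C. Then 100 μM benzylpenicillin added. IC50 is the inhibitor concentration halving the hydrolysis rate.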
# [10] = substrate: O=C(Cc1cccs1)N[C@@H]1C(=O)N2C(C(=O)[O-])=C(C[n+]3ccccc3)CS[C@H]12; experiment: (§1) Ratio of Kcat to Km of Pseudomonas fluorescens PF-1 beta-lactamase BIC-1 expressed in Escherichia coli DH10B using nitrocefin hydrolysis
# In short: (§2)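 Cells from overnight 37°C TS broth culture with amoxicillin and kanamycin were sonicated. Enzyme purified by S-Sepharose (malonate pH 6.1), then Q-Sepharose (bis-Tris pH 7.2, 0–500 mM NaCl gradient), and dialyzed into 50 mM sodium phosphate pH 7. kcat and Km measured on the purified enzyme. Values are means of three independent experiments; SD within 10%.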
# [11] = substrate: CO[C@@]1(NC(=O)Cc2cccs2)C(=O)N2C(C(=O)O)=C(COC(N)=O)CS[C@@H]21; experiment: as §1; in short: as §2
# [12] = substrate: CC1(C)S[C@@H]2[C@H](NC(=O)[C@H](N)c3ccccc3)C(=O)N2[C@H]1C(=O)O; experiment: as §1; in short: as §2
# [13] = substrate: CC1(C)S[C@@H]2[C@H](NC(=O)Cc3ccccc3)C(=O)N2[C@H]1C(=O)O; experiment: as §1; in short: as §2
# [14] = substrate: C[C@@H](O)[C@H]1C(=O)N2C(C(=O)O)=C(S[C@@H]3CN[C@H](C(=O)Nc4cccc(C(=O)O)c4)C3)[C@H](C)[C@H]12; experiment: as §1; in short: as §2
# [15] = substrate: C[C@@H](O)[C@H]1C(=O)N2C(C(=O)O)=C(S[C@@H]3CN[C@H](C(=O)N(C)C)C3)[C@H](C)[C@H]12; experiment: as §1; in short: as §2
# [16] = substrate: CC(=O)OCC1=C(C(=O)O)N2C(=O)[C@@H](NC(=O)Cc3cccs3)[C@H]2SC1; experiment: as §1; in short: as §2
# [17] = substrate: CO/N=C(\C(=O)N[C@@H]1C(=O)N2C(C(=O)O)=C(COC(C)=O)CS[C@H]12)c1csc(N)n1; experiment: as §1; in short: as §2
# [18] = substrate: C[C@H]1[C@H](NC(=O)/C(=N\OC(C)(C)C(=O)O)c2csc(N)n2)C(=O)N1S(=O)(=O)O; experiment: as §1; in short: as §2
# [19] = substrate: CO[C@@]1(NC(=O)C(C(=O)O)c2ccc(O)cc2)C(=O)N2C(C(=O)O)=C(CSc3nnnn3C)CO[C@@H]21; experiment: as §1; in short: as §2
# [20] = substrate: CCN1CCN(C(=O)N[C@@H](C(=O)N[C@@H]2C(=O)N3[C@@H]2SC(C)(C)[C@@H]3C(=O)O)c2ccccc2)C(=O)C1=O; experiment: as §1; in short: as §2
# [21] = substrate: C[C@@H](O)[C@H]1C(=O)N2C(C(=O)O)=C(SCCNC=N)C[C@H]12; experiment: as §1; in short: as §2
# [22] = substrate: CC1(C)S[C@@H]2[C@H](NC(=O)[C@H](C(=O)O)c3ccsc3)C(=O)N2[C@H]1C(=O)O; experiment: as §1; in short: as §2
# [23] = substrate: Cc1onc(-c2ccccc2)c1C(=O)N[C@@H]1C(=O)N2[C@@H]1SC(C)(C)[C@@H]2C(=O)O; experiment: as §1; in short: as §2
# [24] = substrate: CO/N=C(\C(=O)N[C@@H]1C(=O)N2C(C(=O)O)=C(COC(N)=O)CS[C@H]12)c1ccco1; experiment: as §1; in short: as §2
# Chain of Carbapenem-hydrolyzing beta-lactamase KPC (Q9F663 whole entry): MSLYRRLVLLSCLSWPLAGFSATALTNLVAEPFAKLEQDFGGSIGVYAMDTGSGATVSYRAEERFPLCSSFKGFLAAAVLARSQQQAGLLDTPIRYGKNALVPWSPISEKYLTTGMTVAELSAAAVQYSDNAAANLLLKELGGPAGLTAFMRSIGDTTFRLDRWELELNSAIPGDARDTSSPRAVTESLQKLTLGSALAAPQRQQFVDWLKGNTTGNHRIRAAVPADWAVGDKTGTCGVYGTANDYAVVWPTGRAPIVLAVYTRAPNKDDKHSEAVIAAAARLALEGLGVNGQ
Molecule,MIC (Escherichia coli [1]) [µg/mL],MIC (Pseudomonas fluorescens [2]) [µg/mL],Km (Pseudomonas fluorescens [3]) [µM],kcat (Pseudomonas fluorescens [3]) [s⁻¹],MIC (Escherichia coli [4]) [µg/mL],other results
C[C@@H](O)[C@H]1C(=O)N2C(C(=O)O)=C(S[C@@H]3CN[C@H](C(=O)Nc4cccc(C(=O)O)c4)C3)[C@H](C)[C@H]12,0.25,> 16,10,2,0.12,
CO/N=C(\C(=O)N[C@@H]1C(=O)N2C(C(=O)[O-])=C(C[N+]3(C)CCCC3)CS[C@H]12)c1csc(N)n1,0.12,> 16,,,,
CC1(C)S[C@@H]2[C@H](NC(=O)Cc3ccccc3)C(=O)N2[C@H]1C(=O)O,,,48,31,,
CC1(C)S[C@@H]2[C@H](NC(=O)[C@H](N)c3ccccc3)C(=O)N2[C@H]1C(=O)O,,,1150,185,,
Cc1onc(-c2ccccc2)c1C(=O)N[C@@H]1C(=O)N2[C@@H]1SC(C)(C)[C@@H]2C(=O)O,,,110,15,,
O=C(Cc1cccs1)N[C@@H]1C(=O)N2C(C(=O)[O-])=C(C[n+]3ccccc3)CS[C@H]12,,,770,170,,
CC1(C)S[C@@H]2[C@H](NC(=O)[C@H](N)c3ccc(O)cc3)C(=O)N2[C@H]1C(=O)O [AMOXICILLIN],> 256,> 256,,,4,MIC (Escherichia coli [5]): 16 µg/mL; MIC (Pseudomonas fluorescens [6]): > 256 µg/mL; MIC (Escherichia coli [7]): 4 µg/mL
C[C@H]1[C@H](NC(=O)/C(=N\OC(C)(C)C(=O)O)c2csc(N)n2)C(=O)N1S(=O)(=O)O [AZTREONAM],16,> 256,> 1000,35,,
CO/N=C(\C(=O)N[C@@H]1C(=O)N2C(C(=O)O)=C(COC(C)=O)CS[C@H]12)c1csc(N)n1 [CEFOTAXIME],0.5,> 32,2200,20,0.12,
CO[C@@]1(NC(=O)Cc2cccs2)C(=O)N2C(C(=O)O)=C(COC(N)=O)CS[C@@H]21 [CEFOXITIN],4,> 256,825,1,1,
CC(C)(O/N=C(\C(=O)N[C@@H]1C(=O)N2C(C(=O)[O-])=C(C[n+]3ccccc3)CS[C@H]12)c1csc(N)n1)C(=O)O [CEFTAZIDIME],0.5,2,,,0.5,
CO/N=C(\C(=O)N[C@@H]1C(=O)N2C(C(=O)O)=C(COC(N)=O)CS[C@H]12)c1ccco1 [CEFUROXIME],16,> 256,> 1000,9,0.5,
CC(=O)OCC1=C(C(=O)O)N2C(=O)[C@@H](NC(=O)Cc3cccs3)[C@H]2SC1 [CEPHALOTHIN],128,> 256,550,250,2,
O=C(O)[C@H]1/C(=C/CO)O[C@@H]2CC(=O)N21 [CLAVULANIC ACID],,,,,,IC50 [8]: 10.5 µM; IC50 [9]: 30 µM
C[C@@H](O)[C@H]1C(=O)N2C(C(=O)O)=C(SCCNC=N)C[C@H]12 [IMIPENEM ANHYDROUS],,> 16,300,50,,MIC (Pseudomonas fluorescens [6]): > 16 µg/mL; MIC (Escherichia coli [7]): 0.12 µg/mL
C[C@@H](O)[C@H]1C(=O)N2C(C(=O)O)=C(S[C@@H]3CN[C@H](C(=O)N(C)C)C3)[C@H](C)[C@H]12 [MEROPENEM],0.25,> 16,12,1,0.12,
CO[C@@]1(NC(=O)C(C(=O)O)c2ccc(O)cc2)C(=O)N2C(C(=O)O)=C(CSc3nnnn3C)CO[C@@H]21 (some centres undefined) [MOXALACTAM],0.12,> 256,1700,3,0.12,
CCN1CCN(C(=O)N[C@@H](C(=O)N[C@@H]2C(=O)N3[C@@H]2SC(C)(C)[C@@H]3C(=O)O)c2ccccc2)C(=O)C1=O [PIPERACILLIN],256,4,175,40,1,
C[C@]1(Cn2ccnn2)[C@H](C(=O)O)N2C(=O)C[C@H]2S1(=O)=O [TAZOBACTAM],,,,,,IC50 [9]: 6.5 µM
CC1(C)S[C@@H]2[C@H](NC(=O)[C@H](C(=O)O)c3ccsc3)C(=O)N2[C@H]1C(=O)O [TICARCILLIN],> 256,> 256,250,15,4,MIC (Escherichia coli [5]): 128 µg/mL; MIC (Pseudomonas fluorescens [6]): > 256 µg/mL; MIC (Escherichia coli [7]): 4 µg/mL
B1,,,,,,kcat/Km [10]: 220000 M⁻¹ s⁻¹; kcat/Km [11]: 1000 M⁻¹ s⁻¹; kcat/Km [12]: 160000 M⁻¹ s⁻¹; kcat/Km [13]: 660000 M⁻¹ s⁻¹; kcat/Km [14]: 200000 M⁻¹ s⁻¹; kcat/Km [15]: 80000 M⁻¹ s⁻¹; kcat/Km [16]: 500000 M⁻¹ s⁻¹; kcat/Km [17]: 9000 M⁻¹ s⁻¹; kcat/Km [18]: < 35000 M⁻¹ s⁻¹; kcat/Km [19]: 1000 M⁻¹ s⁻¹; kcat/Km [20]: 210000 M⁻¹ s⁻¹; kcat/Km [21]: 170000 M⁻¹ s⁻¹; kcat/Km [22]: 60000 M⁻¹ s⁻¹; kcat/Km [23]: 100000 M⁻¹ s⁻¹; kcat/Km [24]: < 9000 M⁻¹ s⁻¹

# Source: ChEMBL document CHEMBL1212776, “Novel ambler class A carbapenem-hydrolyzing beta-lactamase from a Pseudomonas fluorescens isolate from the Seine River, Paris, France” (Antimicrob Agents Chemother, 2010)
